Measurements of several laboratories.
Each line is one published result; the experiments were not run side by side.
Transmembrane protease serine 6: Transmembrane protease serine 6 (Homo sapiens, UniProt Q8IU80)
Palmitoyl-protein thioesterase 1: Palmitoyl-protein thioesterase 1 (Homo sapiens, UniProt P50897)
EGFR: Epidermal growth factor receptor (EGFR, Homo sapiens, UniProt P00533)

Compound	target	assay	conditions	endpoint	value
CC1(C)C=Cc2c(ccc3c2OC[C@@H](c2ccc(O)cc2O)C3)O1	Neuronal acetylcholine receptor; alpha4/beta2 (Homo sapiens, UniProt P17787+P43681)	ion current, two-electrode voltage clamp	13 µM, oocytes	inhibition	> 50%
N=C(N)NCCC[C@H](NC(=O)[C@H](CC12CC3CC(CC(C3)C1)C2)NC(=O)[C@H](Cc1cscn1)NC(=O)CCc1ccccc1)C(=O)c1nc2ccccc2s1	Transmembrane protease serine 6	enzyme activity, inhibitor	0.1 µM	remaining activity	95%
C=C1CC[C@H]2C(=C)CC[C@H]3C(=C)C(=O)O[C@@H]3[C@@H]12	Palmitoyl-protein thioesterase 1	enzyme activity, inhibitor	125 µM	inhibition	4.92%
CC(C)(C)C[C@H](NC(=O)[C@H](Cc1cscn1)NC(=O)CCc1ccccc1)C(=O)N[C@@H](CCCNC(=N)N)C(=O)c1nc2ccccc2s1	Transmembrane protease serine 6	enzyme activity, inhibitor	0.1 µM	remaining activity	3%
[H]/N=C(\N/C(=N/[H])Nc1ccc(Cl)cc1)NC(C)C	Palmitoyl-protein thioesterase 1	enzyme activity, inhibitor	125 µM	inhibition	-0.79%
N=C(N)NCCC[C@H](NC(=O)[C@H](Cc1ccc(-c2ccccc2)cc1)NC(=O)[C@H](Cc1cscn1)NC(=O)CCc1ccccc1)C(=O)c1nc2ccccc2s1	Transmembrane protease serine 6	enzyme activity, inhibitor	0.1 µM	remaining activity	35%
O=C1C=C2CC3(O)COc4cc(O)ccc4C3=C2C=C1O (stereo not shown)	Palmitoyl-protein thioesterase 1	enzyme activity, inhibitor	625 µM	inhibition	29.3%
N=C(N)NCCC[C@H](NC(=O)[C@H](Cc1ccc(I)cc1)NC(=O)[C@H](Cc1cscn1)NC(=O)CCc1ccccc1)C(=O)c1nc2ccccc2s1	Transmembrane protease serine 6	enzyme activity, inhibitor	0.1 µM	remaining activity	90%
CNc1ncc2c(/C=C/C(=O)N3CCC(OC)CC3)nn(Cc3cccc(C(F)(F)F)c3)c2n1	Ribosomal protein S6 kinase alpha-2 (RPS6KA2, Homo sapiens, UniProt Q15349)	enzyme activity, inhibitor, radiometric	1 µM	remaining activity	86%
Cc1ncc(CN2CCN(Cc3ccccn3)CC2)c2cc(C(=O)c3ccc4c(c3)OCCO4)oc12	EGFR	enzyme activity, inhibitor, ADP detection	1 µM	inhibition	0 to 40%
Cc1cc([C@@H](C)Nc2ccccc2C(=O)O)c2nc(N3CCC(F)(F)CC3)c(C#N)c(=O)n2c1	Epidermal growth factor receptor (EGFR, Homo sapiens, UniProt P00533, L858R)	binding, competition with immobilised ligand	10 µM	remaining binding	100%
COc1cc(-c2cncc3c2CN(C)Cc2cc(N4CCNCC4)ccc2-3)cc(OC)c1OC	Tyrosine-protein kinase Blk (Blk, Mus musculus, UniProt P16277)	enzyme activity, inhibitor	1 µM	remaining activity	64%
CC1([C@H](NC(=O)[C@H](Cc2cscn2)NC(=O)CCc2ccccc2)C(=O)N[C@@H](CCCNC(=N)N)C(=O)c2nc3ccccc3s2)CC1	Transmembrane protease serine 6	enzyme activity, inhibitor	0.1 µM	remaining activity	36%
O=C1O[C@H]2[C@@H]3OC(=O)c4cc(O)c(O)c(O)c4-c4c(O)c(O)c5oc(=O)c6c(c(O)c(O)c7oc(=O)c4c5c76)-c4c(cc(O)c(O)c4O)C(=O)OC[C@H]3OC(O)[C@@H]2OC(=O)c2cc(O)c(O)c(O)c2-c2c1cc(O)c(O)c2O (mixture of isomers)	Palmitoyl-protein thioesterase 1	enzyme activity, inhibitor	125 µM	inhibition	51.3%
CC[C@H](NC(=O)[C@H](Cc1cscn1)NC(=O)CCc1ccccc1)C(=O)N[C@@H](CCCNC(=N)N)C(=O)c1nc2ccccc2s1	Transmembrane protease serine 6	enzyme activity, inhibitor	0.1 µM	remaining activity	20 to 50%
Cc1ncc(CN2CCc3ccccc3C2)c2cc(C(=O)c3ccc4c(c3)OCCO4)oc12	Epidermal growth factor receptor (EGFR, Homo sapiens, UniProt P00533, L858R/T790M)	enzyme activity, inhibitor, ADP detection	1 µM	inhibition	65 to 75%
CCCCC/C=C\C/C=C\CCCCCCCC(=O)O	Palmitoyl-protein thioesterase 1	enzyme activity, inhibitor	156 µM	inhibition	40.4%
Cc1ccc2c(-c3cc4c(CN5CCN(Cc6ccccn6)CC5)cnc(C)c4o3)cc(=O)oc2c1	Epidermal growth factor receptor (EGFR, Homo sapiens, UniProt P00533, C797S/L858R/T790M)	enzyme activity, inhibitor, ADP detection	1 µM	inhibition	75%
N=C(N)NCCC[C@H](NC(=O)C1(NC(=O)[C@H](Cc2cscn2)NC(=O)CCc2ccccc2)CC1)C(=O)c1nc2ccccc2s1	Transmembrane protease serine 6	enzyme activity, inhibitor	0.1 µM	remaining activity	60%
COc1c(O)cc2c(c1O)[C@@H]1O[C@H](CO)[C@@H](O)[C@H](O)[C@H]1OC2=O	Palmitoyl-protein thioesterase 1	enzyme activity, inhibitor	125 µM	inhibition	7.04%
Cc1ccc2c(-c3cc4c(CNCc5ccco5)cnc(C)c4o3)cc(=O)oc2c1C	EGFR	enzyme activity, inhibitor, ADP detection	1 µM	inhibition	0 to 40%
C=CCc1ccc(O)c(O)c1	Palmitoyl-protein thioesterase 1	enzyme activity, inhibitor	625 µM	inhibition	15.1%
C=CC(=O)N1CCC(COCC(=O)N2CCN(c3nc(-c4cnc(N)nc4C(F)F)nc(N4CCOC[C@@H]4C)n3)CC2)CC1	Mitogen-activated protein kinase 4 (MAPK4, Homo sapiens, UniProt P31152)	binding, competition with immobilised ligand	1 µM	remaining binding	100%
CC(C)(C)c1ccc(C[C@H](NC(=O)[C@H](Cc2cscn2)NC(=O)CCc2ccccc2)C(=O)N[C@@H](CCCNC(=N)N)C(=O)c2nc3ccccc3s2)cc1	Transmembrane protease serine 6	enzyme activity, inhibitor	0.1 µM	remaining activity	98%
COc1cnc(NS(=O)(=O)c2ccc(N)cc2)nc1	Palmitoyl-protein thioesterase 1	enzyme activity, inhibitor	125 µM	inhibition	13.6%
